Test results from ChEMBL document CHEMBL1759852, “A comparative study of proapoptotic potential of cyano analogues of boswellic acid and 11-keto-boswellic acid” (Eur J Med Chem, 2011).
Activity calls are given as the source filed them. No cut-off for these calls is given here.

What was measured:
HL-60 [1] = assay: Cell cycle arrest in human HL60 cells assessed as accumulation at sub-G1 phase at 4 uM after 18 hrs by flow cytometry relative to control
HL-60 [2] = assay: Induction of apoptosis in human HL60 cells assessed as early apoptotic cells at 4 uM after 6 hrs using Annexin-V-FITC/propidium iodide staining by flow cytometry (reference value: 6%); assay type: functional
Outline: (§1)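 HL-60 cells (1 × 10^6/ml) treated 6 h at varied concentrations; camptothecin 4 μM 6 h positive control. AnnexinV-FITC and propidium iodide staining per kit; FL-1 versus FL-2 flow cytometry with quadrant statistics for apoptotic and necrotic populations; representative of three experiments.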

HL-60 [3] = assay: Induction of apoptosis in human HL60 cells assessed as DNA ladder formation at 4 uM after 9 hrs by agarose gel electrophoresis; assay type: functional, cell-based
HL-60 [4] = assay: Induction of apoptosis in human HL60 cells assessed as late apoptotic cells at 4 uM after 6 hrs using Annexin-V-FITC/propidium iodide staining by flow cytometry (reference value: 1%); assay type: functional
Outline: as §1

CC[C@@]1(O)C(=O)OCc2c1cc1n(c2=O)Cc2cc3ccccc3nc2-1 [CAMPTOTHECIN]
Activity (HL-60 [1]): 96% | Activity (HL-60 [2]): 35% | Activity (HL-60 [3]): Active | Activity (HL-60 [4]): 4%
